ChEMBL document CHEMBL1125868, “Antidopaminergic effects of the stereoisomers of N-[(1-alkyl-2- pyrrolidinyl)methyl]-5-sulfamoylbenzamides and -2,3-dihydrobenzofuran-7-carboxamides” (J Med Chem, 1991)

Target: D(2) dopamine receptor (Rattus norvegicus, UniProt P61169)
Experiment: Binding affinity towards dopamine receptor D2 using as [3H]-spiperone radioligand.
Conditions: not given
In short: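 Rat striatal membranes washed in 50 mM Tris-HCl pH 7.7, then resuspended in 50 mM Tris-HCl pH 7.1 with NaCl, KCl, CaCl2, MgCl2, ascorbate and 10 μM pargyline, preincubated 10 min at 37 °C. Incubated with [3H]spiperone (0.2 nM final) for 20 min at 37 °C, then filtered. IC50 read from concentration-inhibition curves.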

Sequence of D(2) dopamine receptor (P61169 whole entry): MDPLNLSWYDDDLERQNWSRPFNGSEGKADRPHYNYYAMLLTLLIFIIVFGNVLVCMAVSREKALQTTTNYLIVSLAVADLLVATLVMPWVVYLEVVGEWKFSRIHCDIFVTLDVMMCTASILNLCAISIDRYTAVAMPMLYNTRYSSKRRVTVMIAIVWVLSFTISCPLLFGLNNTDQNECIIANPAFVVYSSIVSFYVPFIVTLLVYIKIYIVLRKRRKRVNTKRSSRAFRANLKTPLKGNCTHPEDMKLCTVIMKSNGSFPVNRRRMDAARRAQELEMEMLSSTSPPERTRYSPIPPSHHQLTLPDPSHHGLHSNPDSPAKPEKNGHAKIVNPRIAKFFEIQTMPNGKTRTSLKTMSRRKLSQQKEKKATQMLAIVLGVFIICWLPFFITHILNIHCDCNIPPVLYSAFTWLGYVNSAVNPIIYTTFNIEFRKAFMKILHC

Row | SMILES | Ki [nM]
1 | CCN1CCC[C@@H]1CNC(=O)c1cc(S(N)(=O)=O)cc2c1O[C@@H](C)C2 | 400
2 | CCCCCCN1CCC[C@@H]1CNC(=O)c1cc(S(N)(=O)=O)ccc1OC | 59
3 | CCCCN1CCC[C@H]1CNC(=O)c1cc(S(N)(=O)=O)cc2c1O[C@H](C)C2 | 210
4 | CCCCCCN1CCC[C@H]1CNC(=O)c1cc(S(N)(=O)=O)ccc1OC | 1400
5 | CCCCN1CCC[C@@H]1CNC(=O)c1cc(S(N)(=O)=O)ccc1OC | 230
6 | CCCCN1CCC[C@H]1CNC(=O)c1cc(S(N)(=O)=O)cc2c1O[C@@H](C)C2 | 95
7 | CCN1CCC[C@@H]1CNC(=O)c1cc(S(N)(=O)=O)cc2c1O[C@H](C)C2 | 650

The remaining lines, values ahead:

Row | Ki [nM] | SMILES
8 | 9.4 | CCCCN1CCC[C@@H]1CNC(=O)c1cc(S(N)(=O)=O)cc2c1O[C@@H](C)C2
9 | 6.7 | CCCCCCN1CCC[C@@H]1CNC(=O)c1cc(S(N)(=O)=O)cc2c1O[C@@H](C)C2
10 | 51 | CCCCN1CCC[C@H]1CNC(=O)c1cc(S(N)(=O)=O)ccc1OC
11 | 9.6 | CCN1CCC[C@H]1CNC(=O)c1cc(S(N)(=O)=O)cc2c1O[C@@H](C)C2
12 | 21 | CCN1CCC[C@H]1CNC(=O)c1cc(S(N)(=O)=O)cc2c1O[C@H](C)C2

Tested on: Mus musculus
Experiment: Ability to inhibit apomorphine induced hyperactivity in mice after intraperitoneal administration
Type: functional
Conditions: ip
In short: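 Male mice in groups of three, dosed ip 1 h before apomorphine HCl 0.5 mg/kg sc. Motor activity counted for 20 min right after apomorphine.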

Row | SMILES | ED50 [mg/kg]
13 | CCCCN1CCC[C@@H]1CNC(=O)c1cc(S(N)(=O)=O)cc2c1O[C@@H](C)C2 | 3.7
14 | CCN1CCC[C@@H]1CNC(=O)c1cc(S(N)(=O)=O)ccc1OC | > 250
15 | CCN1CCC[C@@H]1CNC(=O)c1cc(S(N)(=O)=O)cc2c1O[C@@H](C)C2 | 71.7
16 | CCCCCCN1CCC[C@H]1CNC(=O)c1cc(S(N)(=O)=O)cc2c1O[C@@H](C)C2 | > 100
17 | CCCCCCN1CCC[C@@H]1CNC(=O)c1cc(S(N)(=O)=O)ccc1OC | 28.2
18 | CCCCN1CCC[C@H]1CNC(=O)c1cc(S(N)(=O)=O)cc2c1O[C@H](C)C2 | 72.1
19 | CCCCCCN1CCC[C@@H]1CNC(=O)c1cc(S(N)(=O)=O)cc2c1O[C@@H](C)C2 | 12.2
20 | CCCCN1CCC[C@H]1CNC(=O)c1cc(S(N)(=O)=O)ccc1OC | 49.2
21 | CCN1CCC[C@H]1CNC(=O)c1cc(S(N)(=O)=O)ccc1OC [LEVOSULPIRIDE] | 9.3
22 | CCCCCCN1CCC[C@H]1CNC(=O)c1cc(S(N)(=O)=O)ccc1OC | > 100
23 | CCN1CCC[C@H]1CNC(=O)c1cc(S(N)(=O)=O)cc2c1O[C@@H](C)C2 | 5.7
24 | CCN1CCC[C@H]1CNC(=O)c1cc(S(N)(=O)=O)cc2c1O[C@H](C)C2 | 11
25 | CCCCN1CCC[C@@H]1CNC(=O)c1cc(S(N)(=O)=O)ccc1OC | 92.3
26 | CCCCN1CCC[C@H]1CNC(=O)c1cc(S(N)(=O)=O)cc2c1O[C@@H](C)C2 | 38.8
27 | CCN1CCC[C@@H]1CNC(=O)c1cc(S(N)(=O)=O)cc2c1O[C@H](C)C2 | 145
28 | CCCCN1CCC[C@@H]1CNC(=O)c1cc(S(N)(=O)=O)cc2c1O[C@H](C)C2 | 11.6

Tested on: Dopamine receptor (Mus musculus)
Experiment: Inhibitory effects on the hyperactivity against dopamine receptor after peroral administration
Conditions: not given

Row | SMILES | ED50 [mg/kg]
29 | CCN1CCC[C@@H]1CNC(=O)c1cc(S(N)(=O)=O)cc2c1O[C@@H](C)C2 | 419
30 | CCCCCCN1CCC[C@@H]1CNC(=O)c1cc(S(N)(=O)=O)ccc1OC | 65
31 | CCCCCCN1CCC[C@H]1CNC(=O)c1cc(S(N)(=O)=O)ccc1OC | > 100
32 | CCCCN1CCC[C@@H]1CNC(=O)c1cc(S(N)(=O)=O)ccc1OC | 184

Further lines, results first:

Row | ED50 [mg/kg] | SMILES
33 | 135 | CCCCN1CCC[C@H]1CNC(=O)c1cc(S(N)(=O)=O)ccc1OC
34 | 60.3 | CCN1CCC[C@H]1CNC(=O)c1cc(S(N)(=O)=O)cc2c1O[C@@H](C)C2
35 | 87.3 | CCN1CCC[C@H]1CNC(=O)c1cc(S(N)(=O)=O)cc2c1O[C@H](C)C2
